Data taken from ChEMBL document CHEMBL1250435, “Synthesis of a series of caffeic acid phenethyl amide (CAPA) fluorinated derivatives: comparison of cytoprotective effects to caffeic acid phenethyl ester (CAPE)” (Bioorg Med Chem, 2010).
Calls of active or inactive are those of the source. The rule behind the calls is not given here.

Columns and labels:
HUVEC [1] = test: Cytoprotective activity against H2O2-induced oxidative stress in HUVEC cells at 20 uM after 18 hrs by Cell-Titer Blue assay; type: functional, cell-based; conditions: Homo sapiens
Summary of the method: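 Confluent HUVEC (passage doublings 2–5) incubated 5 h at 37 °C with compound at 20 µM in MCDB 131 (from DMSO stock), washed twice with MCDB 131, then 2 mM H2O2 for 1 h at 37 °C. H2O2 removed, cells recovered 18 h in complete medium. Viability by 10% CellTiter-Blue fluorescence, compared with vehicle+H2O2 and unexposed cells. Mean ± SD, ANOVA with Tukey-Kramer.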

HUVEC [2] = test: Cytotoxicity against HUVEC cells at 10 to 60 uM after 24 hrs by Cell-Ttiter blue assay; type: cell-based; conditions: human
Summary of the method: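 Confluent HUVEC (population doublings 2–5) exposed 24 h at 37 °C to compound at 10, 20, 40 or 60 µM, diluted from DMSO stock into MCDB 131 (vehicle 0.1% DMSO). Medium replaced with 10% CellTiter-Blue for 2 h at 37 °C, fluorescence read at ex 545/em 590 nm. Viability expressed as % of vehicle control; below 90% of control scored toxic.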

HUVEC [3] = test: Cytoprotective activity against H2O2-induced oxidative stress in HUVEC cells after 18 hrs by Cell-Titer Blue assay; type: functional, cell-based; conditions: Homo sapiens
Summary of the method: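 Confluent HUVEC (population doublings 2–5, gelatin-coated 96-well) pretreated 5 h at 37 °C with compound at 1, 5, 20, 40 and 60 µM (DMSO stock diluted in MCDB 131), washed twice, exposed to 2 mM H2O2 for 1 h at 37 °C, then 18 h recovery in complete MCDB 131. Viability by 10% CellTiter-Blue fluorescence. % cytoprotection = (well − DMSO+H2O2 mean)/DMSO-only mean. EC50 by linear regression of first three points.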

| SMILES | Activity (HUVEC [1]) | Activity (HUVEC [2]) | EC50 (HUVEC [3]) [µM] |
| --- | --- | --- | --- |
| O=C(/C=C/c1cc(O)c(O)cc1F)NCCc1ccccc1 | Active | – | – |
| O=C(/C=C/c1ccc(O)c(F)c1)NCCc1ccccc1 | Active | – | – |
| O=C(/C=C/c1cc(O)c(O)c(F)c1)NCCc1ccccc1 | Active | Toxic | – |
| O=C(/C=C/c1ccc(O)c(O)c1)OCCc1ccccc1 [CAFFEIC ACID PHENETHYL ESTER] | – | – | 8 |
| O=C(/C=C/c1ccc(O)c(O)c1)NCCc1ccccc1 [CAFFEIC ACID PHENETHYL AMIDE] | – | – | 2 |
